Reference: ChEMBL document CHEMBL5032499, “A Druglike Small Molecule that Targets r(CCUG) Repeats in Myotonic Dystrophy Type 2 Facilitates Degradation by RNA Quality Control Pathways” (J Med Chem, 2021)
Activity calls are given as the source filed them. The rule behind the calls is not given here.

Legend:
Fibroblast [1] = experiment: Reduction in CNBP intron 1 level in DM2 patient derived fibroblast at 1 uM by RT-qPCR analysis; assay type: functional, tissue-based; conditions: Homo sapiens
Outline: (§1)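 DM2 patient fibroblasts (DMEM, 20% FBS) were treated at 40% confluency for 48 h. Total RNA was then extracted and transcript levels were measured by RT-qPCR, normalized to GAPDH (n = 6 replicates per concentration, 2 independent experiments).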

[2] = Binding affinity to r(CCUG)12 (unknown origin) assessed as apparent dissociation constant incubated for 30 mins by microscale thermophoresis; parameters: species or system Homo sapiens; conditions: read-out: Kd(app)
Outline: (§2)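 Microscale thermophoresis with Cy5-labeled RNA (5 nM) folded in 8 mM Na2HPO4 pH 7.0, 185 mM NaCl, 1 mM EDTA at 60 °C for 5 min, then slowly cooled. The RNA was added to 1:1 serial compound dilutions in the same buffer, giving 0.05% Tween-20 final, and held 30 min at room temperature. Kd was fit to a quadratic binding equation; values are the mean of two independent experiments.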

Fibroblast [3] = experiment: Cytotoxicity against DM2 patient derived fibroblast assessed as cell viability at 5 uM incubated for 48 hrs by Cell Titre-Glo assay; assay type: cell-based; conditions: human
Outline: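 DM2 patient-derived fibroblasts were grown in high-glucose DMEM with 20% FBS at 37 °C, 5% CO2. After 48 h of compound treatment, viability was read as CellTiter-Glo luminescence after 10 min at room temperature (n = 6 replicates, one independent experiment).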

Fibroblast [4] = experiment: Effect on IR exon 11 exclusion in wild type human fibroblast at 0.2 to 5 uM by RT-qPCR analysis; assay type: functional, tissue-based; conditions: dose 0.2-5 µM
Fibroblast [5] = experiment: Reduction in CNBP intron 1 level in DM2 patient derived fibroblast at 5 uM by RT-qPCR analysis; assay type: functional, tissue-based; conditions: Homo sapiens; outline: as §1
[6] = Binding affinity to Base-paired RNA (unknown origin) assessed as dissociation constant incubated for 30 mins by microscale thermophoresis; parameters: species or system Homo sapiens; outline: as §2
Fibroblast [7] = experiment: Effect on MAP4K4 exon 22a splicing in DM2-patient derived fibroblast; assay type: tissue-based; conditions: Homo sapiens
Fibroblast [8] = experiment: Effect on CNBP mature mRNA level in wild type human fibroblast at 0.2 to 5 uM by RT-qPCR analysis; assay type: functional, tissue-based; conditions: dose 0.2-5 µM
Outline: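 Wild-type GM07492 fibroblasts were grown in MEM with 10% FBS. They were treated at 40% confluency for 48 h, and total RNA was extracted. Transcript level was measured by RT-qPCR normalized to GAPDH (n = 6 per concentration, 2 independent experiments).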

[9] = Induction of disruption of r(CCUG)12-MBNL1 complex (unknown origin) incubated for 15 mins by TR-FRET assay; parameters: species or system Homo sapiens
Outline: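 Biotinylated r(CCUG)12 was folded at 60 °C for 5 min in 20 mM HEPES pH 7.5, 110 mM KCl, 10 mM NaCl. It was then brought to assay buffer (plus 2 mM MgCl2, 2 mM CaCl2, 5 mM DTT, 0.1% BSA, 0.5% Tween-20) and preincubated 15 min with MBNL1-His6 (final 80 nM RNA, 60 nM protein). Compound was added for 15 min, then streptavidin-XL665 (40 nM) and anti-His6-Tb (0.44 ng/μL) for 30 min at room temperature. TR-FRET 545/665 ratios were read; IC50 was taken from dose-response fits.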

Homo sapiens [10] = species: Homo sapiens; experiment: Inhibition of r(CCUG)12-MBNL1 complex formation (unknown origin) assessed as rescue of IR exon 11 splicing defect at 5 uM by RT-PCR analysis; parameters: scale not given: the % may be the effect or the level left
Outline: (§3)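 DM2 patient fibroblasts were treated at ~40% confluency for 48 h. About 1 μg of total RNA was reverse transcribed, and IR exon 11 was PCR-amplified for 35 cycles (95 °C/58 °C/72 °C). Products were resolved on 2% agarose stained with ethidium bromide and quantified by densitometry. Percent rescue was calculated as (DM2 untreated − treated exclusion)/(DM2 untreated − WT exclusion) × 100.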

Fibroblast [11] = experiment: Inhibition of r(CCUG)12-MBNL1 complex formation in DM2-patient derived fibroblast assessed as reduction in complex in nuclear foci per cell at 5 uM by immunofluorescence imaging analysis; assay type: tissue-based; conditions: Homo sapiens
Fibroblast [12] = experiment: Effect on CNBP mature mRNA level in DM2 patient derived fibroblast at 0.2 to 5 uM by RT-qPCR analysis; assay type: functional, tissue-based; conditions: Homo sapiens, dose 0.2-5 µM; outline: as §1
Homo sapiens [13] = species: Homo sapiens; experiment: Inhibition of r(CCUG)12-MBNL1 complex formation (unknown origin) assessed as rescue of IR exon 11 splicing defect at 1 uM by RT-PCR analysis; parameters: scale not given: the % may be the effect or the level left; outline: as §3

For `Cc1ccc2nc(Nc3ccc4nc(C)sc4c3)nc(NCCCO)c2c1`, the Activity (Fibroblast [1]) was “Active”, the Kd [2] was 192 nM and the Activity (Fibroblast [3]) was “Non-Toxic”. For the same compound, the Activity (Fibroblast [4]) was “inactive”, the Activity (Fibroblast [5]) was “Active” and the Kd [6] was > 20000 nM. The Activity (Fibroblast [7]) was “inactive”, the Activity (Fibroblast [8]) was “inactive” and the IC50 [9] was 2000 nM. For the same compound, the Activity (Homo sapiens [10]) was 30%, the inhibition (Fibroblast [11]) was 30% and the Activity (Fibroblast [12]) was “inactive”. It also gave an Activity (Homo sapiens [13]) of 33%.
